pEC50: −log10 of the molar value. The source made the active and inactive calls. The calls are words filed in the database; no cut-off is given here.
Assays:
[1] = target: T1, Androgen receptor (Homo sapiens) (UniProt P10275); experiment: Displacement of [3H]-testosterone from human recombinant androgen receptor expressed in baculovirus infected insect cells at 1200 nM
T1 sequence (whole entry): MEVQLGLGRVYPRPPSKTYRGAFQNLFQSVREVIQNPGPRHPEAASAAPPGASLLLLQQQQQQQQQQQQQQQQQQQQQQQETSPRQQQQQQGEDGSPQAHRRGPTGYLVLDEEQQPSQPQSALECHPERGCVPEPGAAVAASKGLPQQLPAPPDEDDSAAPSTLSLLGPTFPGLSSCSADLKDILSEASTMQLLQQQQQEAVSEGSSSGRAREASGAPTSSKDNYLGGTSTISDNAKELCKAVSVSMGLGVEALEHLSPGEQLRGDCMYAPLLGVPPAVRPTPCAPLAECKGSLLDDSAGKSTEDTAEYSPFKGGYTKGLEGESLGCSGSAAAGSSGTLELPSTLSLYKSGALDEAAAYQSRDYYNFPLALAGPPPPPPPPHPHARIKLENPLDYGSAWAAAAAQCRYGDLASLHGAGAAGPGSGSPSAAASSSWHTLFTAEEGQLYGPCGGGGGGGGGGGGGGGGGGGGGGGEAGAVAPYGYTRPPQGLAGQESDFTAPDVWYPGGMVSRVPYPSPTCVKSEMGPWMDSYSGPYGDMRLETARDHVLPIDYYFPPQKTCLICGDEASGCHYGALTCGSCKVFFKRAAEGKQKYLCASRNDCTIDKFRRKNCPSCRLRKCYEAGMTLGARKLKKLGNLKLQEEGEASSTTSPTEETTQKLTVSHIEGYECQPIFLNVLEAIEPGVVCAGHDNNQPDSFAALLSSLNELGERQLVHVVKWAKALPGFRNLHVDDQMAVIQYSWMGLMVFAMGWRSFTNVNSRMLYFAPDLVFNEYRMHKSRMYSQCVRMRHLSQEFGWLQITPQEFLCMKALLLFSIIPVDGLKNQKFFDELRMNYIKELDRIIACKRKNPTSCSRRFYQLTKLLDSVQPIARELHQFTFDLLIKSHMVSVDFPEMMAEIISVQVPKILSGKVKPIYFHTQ
In short: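 Competition of test compound at a single concentration against 10 nM ³H-testosterone for binding to recombinant human AR in lysates of baculovirus-infected cells. Dihydrotestosterone at 2 µM served as the positive control. Results are expressed as % of control.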

[2] = Cmax in B10.R3 mouse at 30 mg/kg, po; type: ADME, organism-based; set-up: dose 30 mg/kg, route oral; conditions: in vivo
In short: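 Mouse PK: IV dose 1 mg/kg in PEG400/water (70:30); oral dose 30 mg/kg given as a suspension in 30% Cremophor. Values are the mean of 3 mice.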

[3] = Clearance in Sprague-Dawley rat at 2 mg/kg, iv; type: ADME, organism-based; set-up: dose 2 mg/kg, route intravenous; conditions: in vivo
In short: (§1)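 Rat PK: IV dose 2 mg/kg in PEG400/water (70:30); oral dose 30 mg/kg in PEG400/H2O/Tween (80/18/2). Values are the mean of 3 rats.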

[4] = AUC (infinity) in Sprague-Dawley rat at 30 mg/kg, po; type: ADME, organism-based; set-up: dose 30 mg/kg, route oral, time infinity; conditions: plasma; in short: as §1
[5] = tested on: Mus musculus; experiment: Toxicity in B10.R3 mouse collagen-induced arthritis model assessed as change in serum free fatty acids level at 30 mg/kg, po qd for 5 weeks relative to control; type: organism-based; set-up: dose 30 mg/kg, route oral; conditions: in vivo, 840 h
In short: (§2)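 Arthritic B10.RIII CIA mice were dosed orally once daily for 5 weeks. At day 35 they were anesthetized with ketamine (50 mg/kg) and xylazine (15 mg/kg). Body fat was assessed by whole-body density scan. Serum triglycerides were measured by enzymatic kit (Wako L-Type TG-H) and free fatty acids by NEFA-C. Results are expressed as % change versus vehicle and compared by t-test.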

[6] = tested on: Mus musculus; experiment: Toxicity in B10.R3 mouse collagen-induced arthritis model assessed as change in body fat level at 30 mg/kg, po qd for 5 weeks relative to control; type: organism-based; set-up: dose 30 mg/kg, route oral; conditions: in vivo, 840 h; in short: as §2
[7] = tested on: Mus musculus; experiment: Antiinflammatory activity in po dosed mouse plasma assessed as inhibition of LPS-induced TNFalpha production administered 1 hr before LPS challenge measured after 1 hr; type: functional
In short: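 Mice received compound orally in Cremophor RH 1 h before LPS challenge. Plasma TNF-α was measured 1 h after challenge. n = 8 per group; doses were 3 and 10 mg/kg.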

[8] = target: T2, Glucocorticoid receptor (Homo sapiens, UniProt P04150); experiment: Agonist activity at glucocorticoid receptor in human HeLa cells transfected with luciferase gene linked to MMTV promoter assessed as luciferase transactivation activity; type: functional, cell-based
T2 sequence (P04150 whole entry): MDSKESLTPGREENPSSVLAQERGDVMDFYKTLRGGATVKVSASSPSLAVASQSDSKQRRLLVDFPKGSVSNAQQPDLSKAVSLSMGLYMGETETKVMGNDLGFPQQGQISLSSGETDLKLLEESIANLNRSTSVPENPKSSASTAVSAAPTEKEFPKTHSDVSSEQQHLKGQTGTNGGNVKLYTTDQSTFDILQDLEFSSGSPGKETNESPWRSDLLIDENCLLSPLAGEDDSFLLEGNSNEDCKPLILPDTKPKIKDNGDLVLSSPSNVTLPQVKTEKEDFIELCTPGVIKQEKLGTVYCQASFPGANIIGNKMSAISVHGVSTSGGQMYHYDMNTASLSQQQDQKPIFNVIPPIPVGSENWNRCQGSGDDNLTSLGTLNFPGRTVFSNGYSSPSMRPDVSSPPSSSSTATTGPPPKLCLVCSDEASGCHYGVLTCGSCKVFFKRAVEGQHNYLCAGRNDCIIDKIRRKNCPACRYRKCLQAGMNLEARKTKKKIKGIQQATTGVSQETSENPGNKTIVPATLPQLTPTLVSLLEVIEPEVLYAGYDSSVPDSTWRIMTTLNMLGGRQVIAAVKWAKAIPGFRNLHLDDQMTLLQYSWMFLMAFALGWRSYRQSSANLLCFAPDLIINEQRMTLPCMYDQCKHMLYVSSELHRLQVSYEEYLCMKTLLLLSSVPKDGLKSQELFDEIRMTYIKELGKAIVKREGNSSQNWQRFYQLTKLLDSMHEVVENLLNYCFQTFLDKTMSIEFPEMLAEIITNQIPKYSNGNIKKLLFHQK

[9] = tested on: Mus musculus; experiment: Toxicity in B10.R3 mouse collagen-induced arthritis model assessed as change in serum insulin level at 30 mg/kg, po qd for 5 weeks by ELISA relative to control; type: organism-based; set-up: dose 30 mg/kg, route oral; conditions: in vivo, 840 h
[10] = Cmax in Sprague-Dawley rat at 30 mg/kg, po; type: ADME, organism-based; set-up: dose 30 mg/kg, route oral; conditions: in vivo; in short: as §1
[11] = tested on: Mus musculus; experiment: Antiarthritic activity in B10.R3 mouse collagen-induced arthritis model assessed as AUC of disease progression inhibition at 10 mg/kg, po qd for 5 weeks; type: functional; conditions: B10.R3, 840 h
In short: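 B10.RIII mice immunized with porcine type II collagen plus complete Freund's adjuvant were enrolled at the first signs of arthritis. They were dosed orally once daily for 5 weeks; vehicle was 30% Cremophor RH. All four paws were scored 1–4 (maximum 16 per animal). Disease-score AUCs from 10 mice per group were compared with vehicle by Mann–Whitney test.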

| Structure (SMILES) | Activity [1] | Cmax [2] [ng/mL] | clearance [3] [mL/min/kg] | AUC(0-inf) [4] [ng·h/mL] | Activity [5] [%] | Activity [6] [%] | ED50 [7] [mg/kg] | pEC50 [8] | Activity [9] [%] | Cmax [10] [ng/mL] | inhibition in vivo at 10 mg/kg [11] [%] |
| --- | --- | --- | --- | --- | --- | --- | --- | --- | --- | --- | --- |
| COc1ccc(F)cc1C(C)(C)C[C@@](O)(Cc1cc2ccccc2[nH]1)C(F)(F)F | inactive | – | – | – | – | – | – | – | – | – | – |
| CC(C)(C[C@@](O)(Cc1cc2ccc(C#N)cc2[nH]1)C(F)(F)F)c1cc(S(C)(=O)=O)cc2c1OCC2 | – | 6190 | 51 | 4850 | 8 | 6 | < 3 | < 5.70 | -29 | 955 | 62 |
